# Test results as given in ChEMBL document CHEMBL3621072, “Design, Virtual Screening, and Synthesis of Antagonists of αIIbβ3 as Antiplatelet Agents” (J Med Chem, 2015).
# Target: T1, Integrin alpha-IIb/beta-3 (Homo sapiens, UniProt P05106+P08514)
# Test: Antagonist activity against integrin alpha2bbeta3 in human platelet rich plasma
# Procedure, shortened: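 Human platelet-rich plasma, aggregation induced by ADP and followed by Born's light-transmission method. Inhibition of aggregation by the test compound is reported as IC50. Pure enantiomers tested.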
# T1 sequence (P05106 27-788 limits assumed): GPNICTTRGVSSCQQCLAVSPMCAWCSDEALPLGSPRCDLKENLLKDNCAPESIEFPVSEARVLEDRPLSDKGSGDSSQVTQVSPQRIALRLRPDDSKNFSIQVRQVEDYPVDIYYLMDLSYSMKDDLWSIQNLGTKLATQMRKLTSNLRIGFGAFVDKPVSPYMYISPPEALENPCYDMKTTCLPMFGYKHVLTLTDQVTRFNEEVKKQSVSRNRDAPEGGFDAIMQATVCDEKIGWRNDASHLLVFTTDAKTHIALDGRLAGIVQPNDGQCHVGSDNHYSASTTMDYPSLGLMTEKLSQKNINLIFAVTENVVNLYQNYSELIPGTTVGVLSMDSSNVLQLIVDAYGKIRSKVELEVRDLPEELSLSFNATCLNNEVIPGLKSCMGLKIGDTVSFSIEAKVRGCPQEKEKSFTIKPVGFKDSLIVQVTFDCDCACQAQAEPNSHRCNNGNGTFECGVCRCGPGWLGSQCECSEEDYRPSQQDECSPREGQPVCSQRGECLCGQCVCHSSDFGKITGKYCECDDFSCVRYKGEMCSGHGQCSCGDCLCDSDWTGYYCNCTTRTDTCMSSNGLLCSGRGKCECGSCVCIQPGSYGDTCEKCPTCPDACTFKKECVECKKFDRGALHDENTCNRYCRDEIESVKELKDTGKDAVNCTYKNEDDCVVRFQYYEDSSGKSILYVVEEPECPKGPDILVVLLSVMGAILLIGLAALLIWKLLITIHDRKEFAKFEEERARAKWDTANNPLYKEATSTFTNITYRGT
# T1 sequence (P08514 32-887 limits assumed): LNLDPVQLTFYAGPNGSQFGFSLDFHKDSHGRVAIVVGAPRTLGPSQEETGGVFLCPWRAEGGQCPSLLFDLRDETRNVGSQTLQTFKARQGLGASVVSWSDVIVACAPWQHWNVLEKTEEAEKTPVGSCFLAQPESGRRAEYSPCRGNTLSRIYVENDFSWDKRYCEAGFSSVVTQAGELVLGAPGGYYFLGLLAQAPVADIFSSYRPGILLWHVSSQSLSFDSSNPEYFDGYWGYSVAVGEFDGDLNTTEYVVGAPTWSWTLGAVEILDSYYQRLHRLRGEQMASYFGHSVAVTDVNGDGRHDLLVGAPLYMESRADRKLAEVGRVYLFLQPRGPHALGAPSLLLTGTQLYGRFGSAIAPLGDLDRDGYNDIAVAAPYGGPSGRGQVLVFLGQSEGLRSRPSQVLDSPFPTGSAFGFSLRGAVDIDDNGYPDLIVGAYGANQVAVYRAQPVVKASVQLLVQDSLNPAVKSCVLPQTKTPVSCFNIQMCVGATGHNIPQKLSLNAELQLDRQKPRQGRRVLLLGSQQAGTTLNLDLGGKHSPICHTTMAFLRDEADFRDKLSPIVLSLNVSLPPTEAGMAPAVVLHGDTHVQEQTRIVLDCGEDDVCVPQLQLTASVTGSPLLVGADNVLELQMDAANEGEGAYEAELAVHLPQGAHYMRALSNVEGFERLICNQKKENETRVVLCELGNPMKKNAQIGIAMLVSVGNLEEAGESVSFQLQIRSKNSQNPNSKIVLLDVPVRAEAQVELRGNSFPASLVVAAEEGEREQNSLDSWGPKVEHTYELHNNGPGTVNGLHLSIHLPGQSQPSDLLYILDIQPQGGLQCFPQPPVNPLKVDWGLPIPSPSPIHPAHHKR
# T1 sequence (P08514 891-1039 limits assumed): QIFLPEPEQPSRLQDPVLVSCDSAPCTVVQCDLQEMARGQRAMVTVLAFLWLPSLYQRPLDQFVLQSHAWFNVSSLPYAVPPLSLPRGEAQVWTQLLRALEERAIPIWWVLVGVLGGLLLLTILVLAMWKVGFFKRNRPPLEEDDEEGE
row,Structure (SMILES),IC50 [nM]
1,CCc1nn2c(=O)cc(N3CCNCC3)nc2s1,13000
2,N=C(N)c1ccc2cc(OC(=O)c3ccc(N=C(N)N)cc3)ccc2c1 [NAFAMOSTAT],12500

# Target: T1, Integrin alpha-IIb/beta-3
# Test: Inhibition of FITC-labeled fibrinogen binding to integrin alpha2bbeta3 open form in human washed platelets
# Procedure, shortened: (§1)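 Suspension of washed human platelets; αIIbβ3 binding of fluorescein isothiocyanate-labeled fibrinogen (FITC-Fg) measured, inhibition by test compound expressed as IC50. Pure enantiomers tested.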
row,IC50 [nM],Structure (SMILES)
1,0.96,O=C(CCNC(=O)c1ccc2c(c1)CNCC2)NC[C@@H](NS(=O)(=O)c1ccccc1)C(=O)O
2,62,CCCCS(=O)(=O)N[C@@H](CNC(=O)CCNC(=O)c1ccc2c(c1)CNCC2)C(=O)O
3,0.22,O=C(CCNC(=O)c1ccc2c(c1)CNCC2)NC[C@H](NS(=O)(=O)c1ccccc1)C(=O)O
4,79,CCCCS(=O)(=O)N[C@H](CNC(=O)CCNC(=O)c1ccc2c(c1)CNCC2)C(=O)O

# Target: T1, Integrin alpha-IIb/beta-3
# Test: Inhibition of FITC-labeled fibrinogen binding to integrin alpha2bbeta3 closed form in human washed platelets
# Procedure, shortened: as §1
row,IC50 [nM],Structure (SMILES)
1,3.8,O=C(Nc1ccc2nc(N3CCNCC3)[nH]c(=O)c2c1)C1CCNCC1
2,5,NCCC(=O)Nc1ccc2nc(N3CCNCC3)[nH]c(=O)c2c1
3,2.2,NCCCC(=O)Nc1ccc2nc(N3CCNCC3)[nH]c(=O)c2c1
